From ChEMBL document CHEMBL4196230, “Design, Synthesis, and Blood-Brain Barrier Transport Study of Pyrilamine Derivatives as Histone Deacetylase Inhibitors” (ACS Med Chem Lett, 2018)
Activity calls are given as the source filed them. No cut-off for these calls is given here.

Tests used:
[1] = target: Histone deacetylase 3/Nuclear receptor corepressor 2 (HDAC3/NCoR2) (Homo sapiens, UniProt O15379); experiment: Inhibition of human full length C-terminal His-tagged HDAC3/N-terminal GST-tagged human NCOR2 (395 to 489 residues) co-expressed in baculovirus infected Sf9 insect cells using HDAC substrate 3 measured after 30 mins by fluorescence assay
[2] = target: Histone deacetylase 4 (Homo sapiens) (UniProt P56524); experiment: Inhibition of N-terminal GST tagged/C-terminal His tagged human recombinant HDAC4 (627 to 1084 residues) expressed in baculovirus infected insect cells at 30 uM using HDAC class 2a substrate measured after 30 mins by fluorescence assay relative to control
[3] = target: T1, Histone deacetylase 7 (Homo sapiens) (UniProt Q8WUI4); experiment: Inhibition of recombinant human HDAC7 (518 to end residues) expressed in baculovirus infected insect cells at 30 uM using HDAC class 2a substrate measured after 30 mins by fluorescence assay relative to control
T1 sequence (whole entry): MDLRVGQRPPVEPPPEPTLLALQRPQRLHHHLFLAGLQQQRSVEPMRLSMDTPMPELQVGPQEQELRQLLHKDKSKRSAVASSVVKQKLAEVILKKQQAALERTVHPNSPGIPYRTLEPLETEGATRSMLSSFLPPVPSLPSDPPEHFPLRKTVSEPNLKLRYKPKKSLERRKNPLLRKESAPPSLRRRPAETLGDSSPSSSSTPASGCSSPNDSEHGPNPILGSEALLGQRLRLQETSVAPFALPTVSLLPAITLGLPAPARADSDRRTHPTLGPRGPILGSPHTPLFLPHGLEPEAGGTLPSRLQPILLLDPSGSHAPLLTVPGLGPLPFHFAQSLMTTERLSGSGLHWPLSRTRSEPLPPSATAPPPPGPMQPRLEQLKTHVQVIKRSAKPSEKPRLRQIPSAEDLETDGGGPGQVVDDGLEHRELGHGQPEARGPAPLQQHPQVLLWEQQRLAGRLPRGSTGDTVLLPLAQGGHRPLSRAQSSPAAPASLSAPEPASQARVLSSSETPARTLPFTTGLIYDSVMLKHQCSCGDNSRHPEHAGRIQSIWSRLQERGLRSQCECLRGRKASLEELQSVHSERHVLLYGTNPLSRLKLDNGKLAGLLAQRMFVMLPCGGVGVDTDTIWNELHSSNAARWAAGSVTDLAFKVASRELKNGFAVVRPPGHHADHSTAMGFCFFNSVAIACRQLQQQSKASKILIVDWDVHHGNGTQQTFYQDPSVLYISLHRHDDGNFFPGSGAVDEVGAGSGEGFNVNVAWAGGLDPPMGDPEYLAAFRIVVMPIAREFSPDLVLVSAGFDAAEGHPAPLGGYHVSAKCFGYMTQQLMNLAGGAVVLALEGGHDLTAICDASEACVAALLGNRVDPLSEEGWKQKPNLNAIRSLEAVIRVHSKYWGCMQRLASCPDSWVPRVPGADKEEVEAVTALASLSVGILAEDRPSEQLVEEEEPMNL

[4] = target: T2, Histone deacetylase (Homo sapiens) (UniProt Q13547+O15379+Q9UBN7+Q92769+Q9UQL6+Q8WUI4+Q9BY41+Q96DB2+P56524+Q9UKV0+Q969S8); experiment: Time-dependent inhibition of HDAC in human HeLaS3 cells assessed as increase in histone H3K9 acetylation at 10 uM by immunoblot analysis; format: cell-based
[5] = Substrate activity at PYSOCA in human CMEC/D3 cells assessed as transporter-mediated drug uptake measured for 2 mins at 37degC; format: ADME, cell-based
PYSOCA = experiment: Substrate activity at PYSOCA in human CMEC/D3 cells assessed as Km for transporter-mediated drug uptake measured for 2 mins at 37degC; format: ADME, cell-based; conditions: hCMEC/D3 cells
Summary of the method: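 Uptake by hCMEC/D3 cells measured over a range of concentrations at 37 °C for 2 min. Km and Vmax were obtained by fitting to Eq. 1. Mean ± S.E., n = 4.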

[6] = Substrate activity at PYSOCA in human CMEC/D3 cells assessed as transporter-mediated drug uptake measured for 1 min at 37degC in presence of NH4Cl under intracellular alkalization condition; format: ADME, cell-based
Summary of the method: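 hCMEC/D3 cells were pretreated in transport buffer with or without 30 mM NH4Cl. Uptake was then measured at 37 °C for 1 min with or without 30 mM NH4Cl (Control, Pre and Acute conditions). Mean ± S.E., n = 4.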

[7] = Substrate activity at PYSOCA in human CMEC/D3 cells assessed as transporter-mediated drug uptake measured for 2 mins at 37degC in presence of pyrilamine; format: ADME, cell-based
[8] = Substrate activity at PYSOCA in human CMEC/D3 cells assessed as transporter-mediated drug uptake measured for 2 mins at 37degC in presence of tramadol; format: ADME, cell-based
[9] = Substrate activity at PYSOCA in human CMEC/D3 cells assessed as transporter-mediated drug uptake measured for 2 mins at 37degC in presence of clonidine; format: ADME, cell-based
[10] = Substrate activity at PYSOCA in human CMEC/D3 cells assessed as transporter-mediated drug uptake measured for 2 mins at 37degC in presence of TEA; format: ADME, cell-based
[11] = Blood brain barrier permeability in Wistar rat brain at 20 uM by LC-MS/MS analysis; format: ADME, tissue-based
Summary of the method: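 Right cerebral hemisphere of rat perfused with buffer containing test agent (20 µM) at 4.9 mL/min for 1 min.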

[12] = target: T2, Histone deacetylase (Homo sapiens); conditions: at 10 µM

Sequence of Histone deacetylase 4 (Homo sapiens) (P56524 whole entry, the tested form may be a part): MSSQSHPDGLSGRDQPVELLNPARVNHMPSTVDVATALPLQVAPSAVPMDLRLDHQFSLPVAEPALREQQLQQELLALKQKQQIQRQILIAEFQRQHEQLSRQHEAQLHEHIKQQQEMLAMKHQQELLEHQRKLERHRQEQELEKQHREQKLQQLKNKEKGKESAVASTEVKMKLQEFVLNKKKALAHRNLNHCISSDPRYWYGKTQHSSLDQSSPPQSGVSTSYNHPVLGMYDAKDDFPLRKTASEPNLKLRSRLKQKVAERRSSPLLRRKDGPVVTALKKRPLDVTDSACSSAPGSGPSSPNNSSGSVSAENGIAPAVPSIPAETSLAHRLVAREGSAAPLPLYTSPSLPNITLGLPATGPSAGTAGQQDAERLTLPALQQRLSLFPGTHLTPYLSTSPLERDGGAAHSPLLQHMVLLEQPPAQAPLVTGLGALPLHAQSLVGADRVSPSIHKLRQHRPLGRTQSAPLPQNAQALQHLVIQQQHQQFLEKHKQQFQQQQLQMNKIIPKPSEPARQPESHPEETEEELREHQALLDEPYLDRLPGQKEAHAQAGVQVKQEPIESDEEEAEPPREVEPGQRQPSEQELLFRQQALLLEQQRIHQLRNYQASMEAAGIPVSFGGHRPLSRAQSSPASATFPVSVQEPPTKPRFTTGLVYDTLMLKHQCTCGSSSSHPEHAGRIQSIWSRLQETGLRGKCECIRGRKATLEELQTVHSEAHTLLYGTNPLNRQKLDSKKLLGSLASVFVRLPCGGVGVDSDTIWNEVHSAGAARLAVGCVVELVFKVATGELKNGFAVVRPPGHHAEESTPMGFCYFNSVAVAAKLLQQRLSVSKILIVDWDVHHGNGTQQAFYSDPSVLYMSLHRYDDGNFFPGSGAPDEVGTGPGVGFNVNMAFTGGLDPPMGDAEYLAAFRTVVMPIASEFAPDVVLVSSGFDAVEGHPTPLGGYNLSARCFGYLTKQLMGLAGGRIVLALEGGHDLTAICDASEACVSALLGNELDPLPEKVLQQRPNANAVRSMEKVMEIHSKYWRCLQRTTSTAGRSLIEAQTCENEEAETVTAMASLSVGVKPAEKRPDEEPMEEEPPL
Sequence of Histone deacetylase 3/Nuclear receptor corepressor 2 (HDAC3/NCoR2) (O15379 whole entry, the tested form may be a part): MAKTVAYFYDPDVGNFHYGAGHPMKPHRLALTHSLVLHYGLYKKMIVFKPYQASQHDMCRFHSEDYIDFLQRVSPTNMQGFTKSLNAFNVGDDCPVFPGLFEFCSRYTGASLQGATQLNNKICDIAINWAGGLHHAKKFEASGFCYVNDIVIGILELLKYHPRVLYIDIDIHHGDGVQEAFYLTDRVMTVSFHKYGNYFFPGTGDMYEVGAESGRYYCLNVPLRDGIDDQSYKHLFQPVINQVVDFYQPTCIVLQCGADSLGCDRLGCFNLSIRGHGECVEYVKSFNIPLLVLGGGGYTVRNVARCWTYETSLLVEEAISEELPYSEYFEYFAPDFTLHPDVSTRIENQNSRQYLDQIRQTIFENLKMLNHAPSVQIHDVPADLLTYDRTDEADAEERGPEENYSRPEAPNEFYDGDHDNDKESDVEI
Sequence of Histone deacetylase 3/Nuclear receptor corepressor 2 (HDAC3/NCoR2) (Q9Y618 whole entry, further chain, the tested form may be a part): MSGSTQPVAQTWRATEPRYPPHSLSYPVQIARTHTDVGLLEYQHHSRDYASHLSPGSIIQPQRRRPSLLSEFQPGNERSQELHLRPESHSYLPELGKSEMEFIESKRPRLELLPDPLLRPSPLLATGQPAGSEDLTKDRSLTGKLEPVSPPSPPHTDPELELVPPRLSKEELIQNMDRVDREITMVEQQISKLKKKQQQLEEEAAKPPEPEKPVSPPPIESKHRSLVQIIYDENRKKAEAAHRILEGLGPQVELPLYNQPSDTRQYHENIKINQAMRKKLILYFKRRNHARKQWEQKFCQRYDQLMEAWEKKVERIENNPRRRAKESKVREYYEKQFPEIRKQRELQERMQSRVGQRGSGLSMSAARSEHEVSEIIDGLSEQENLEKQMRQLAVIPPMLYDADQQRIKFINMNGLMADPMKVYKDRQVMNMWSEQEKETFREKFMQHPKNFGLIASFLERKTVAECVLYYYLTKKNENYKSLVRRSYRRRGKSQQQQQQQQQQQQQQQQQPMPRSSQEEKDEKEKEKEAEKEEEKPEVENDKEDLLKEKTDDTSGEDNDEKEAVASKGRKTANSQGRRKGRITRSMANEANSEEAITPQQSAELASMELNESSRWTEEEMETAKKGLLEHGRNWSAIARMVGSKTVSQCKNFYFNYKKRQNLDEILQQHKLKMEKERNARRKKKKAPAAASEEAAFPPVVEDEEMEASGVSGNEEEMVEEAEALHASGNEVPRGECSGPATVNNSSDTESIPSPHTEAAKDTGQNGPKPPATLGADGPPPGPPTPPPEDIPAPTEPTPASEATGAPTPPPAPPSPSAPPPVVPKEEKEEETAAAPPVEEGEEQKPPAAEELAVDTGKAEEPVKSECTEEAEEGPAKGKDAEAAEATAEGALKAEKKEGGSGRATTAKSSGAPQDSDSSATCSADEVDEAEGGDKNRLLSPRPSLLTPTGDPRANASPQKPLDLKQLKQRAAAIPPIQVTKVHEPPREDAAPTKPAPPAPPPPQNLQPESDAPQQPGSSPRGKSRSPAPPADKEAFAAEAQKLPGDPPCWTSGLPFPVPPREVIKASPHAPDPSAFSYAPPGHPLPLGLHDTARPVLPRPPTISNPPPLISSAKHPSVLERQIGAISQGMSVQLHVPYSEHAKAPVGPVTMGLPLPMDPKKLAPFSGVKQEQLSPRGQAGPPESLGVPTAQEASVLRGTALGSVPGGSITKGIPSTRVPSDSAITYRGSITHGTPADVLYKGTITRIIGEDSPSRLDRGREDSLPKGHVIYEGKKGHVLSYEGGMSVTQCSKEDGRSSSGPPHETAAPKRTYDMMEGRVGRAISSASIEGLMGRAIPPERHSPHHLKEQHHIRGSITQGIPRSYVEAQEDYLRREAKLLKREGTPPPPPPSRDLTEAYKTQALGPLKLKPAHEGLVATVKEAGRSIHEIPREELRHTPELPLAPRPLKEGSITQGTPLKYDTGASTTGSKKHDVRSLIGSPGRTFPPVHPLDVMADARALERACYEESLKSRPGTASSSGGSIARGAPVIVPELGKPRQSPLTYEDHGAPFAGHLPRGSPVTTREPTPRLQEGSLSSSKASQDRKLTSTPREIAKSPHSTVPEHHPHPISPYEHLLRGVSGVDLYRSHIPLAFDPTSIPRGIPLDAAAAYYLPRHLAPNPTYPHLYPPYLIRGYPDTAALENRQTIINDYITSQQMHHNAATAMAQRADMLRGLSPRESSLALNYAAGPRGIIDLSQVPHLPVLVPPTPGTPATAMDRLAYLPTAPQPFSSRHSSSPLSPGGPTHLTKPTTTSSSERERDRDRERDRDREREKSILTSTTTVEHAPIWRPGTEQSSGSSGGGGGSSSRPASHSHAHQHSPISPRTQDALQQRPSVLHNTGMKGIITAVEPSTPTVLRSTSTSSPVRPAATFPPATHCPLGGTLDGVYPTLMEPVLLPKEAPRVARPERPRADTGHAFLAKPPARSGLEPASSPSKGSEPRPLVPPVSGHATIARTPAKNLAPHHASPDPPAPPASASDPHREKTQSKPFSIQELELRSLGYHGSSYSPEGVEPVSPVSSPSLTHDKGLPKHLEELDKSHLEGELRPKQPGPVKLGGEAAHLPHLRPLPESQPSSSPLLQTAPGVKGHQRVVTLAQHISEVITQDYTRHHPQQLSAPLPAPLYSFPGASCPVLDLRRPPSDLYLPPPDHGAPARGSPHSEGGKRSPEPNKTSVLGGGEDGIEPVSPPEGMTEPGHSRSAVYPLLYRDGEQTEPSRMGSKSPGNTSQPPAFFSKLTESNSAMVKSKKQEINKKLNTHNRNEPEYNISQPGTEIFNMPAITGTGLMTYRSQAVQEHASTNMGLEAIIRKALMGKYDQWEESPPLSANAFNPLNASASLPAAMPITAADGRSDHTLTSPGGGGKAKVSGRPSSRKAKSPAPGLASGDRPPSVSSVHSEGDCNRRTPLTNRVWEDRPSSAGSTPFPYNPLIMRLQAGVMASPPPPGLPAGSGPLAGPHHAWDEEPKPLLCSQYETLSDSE

- IC50 [1]: 12 µM
- inhibition [2]: < 10%
- inhibition [3]: < 10%
- TDI [4]: Active
- Activity [5]: Dose-dependent effect
- Km at 2 min (PYSOCA): 326 µM
- Activity [6]: Not Active
- Activity [7]: Not Active
- Activity [8]: Not Active
- Activity [9]: Not Active
- Activity [10]: Active
- pBBB [11]: 42.4 microL/min/g
- inhibition [12]: Active
SMILES: COc1ccc(CN(CCN(C)C)c2ccc(C(=O)Nc3ccccc3N)cn2)cc1
